ChEMBL document CHEMBL3822422, “Discovery of the First α-Amino-3-hydroxy-5-methyl-4-isoxazolepropionic Acid (AMPA) Receptor Antagonist Dependent upon Transmembrane AMPA Receptor Regulatory Protein (TARP) γ-8” (J Med Chem, 2016)

Key:
[1] = Toxicity in po dosed Sprague-Dawley rat assessed as motor impairment by inverted screen test; type: organism-based; conditions: in vivo
In short: (§1)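 Rats given compound orally (10 or 100 mg/kg), scored on inverted screen for motor impairment; plasma exposure measured; ≥4 rats/group, mean ± SEM; TD50 used with PTZ ED50 for protective index.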

Glutamate receptor 1 [2] = molecular target: T1, Glutamate receptor 1 (Homo sapiens, UniProt P42261); experiment: (§2) Antagonist activity at human iGluA1 receptor flop isoform expressed in CHO-S cells coexpressing TARP gamma-8 and human EAAT3 assessed as inhibition of glutamate-induced increase in intracellular calcium levels after 2 mins followed by cyclothiazide/glutamate addition by fluo-4 AM dye based fluorescence imaging plate reader method; type: cell-based
In short: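 Transiently transfected CHO-S cells (human GluA1Q flop with TARP γ-8 and human EAAT3, DNA ratio 2:3), frozen, thawed, plated overnight at 37 °C; Fluo-4 AM loading 2 h at 22 °C. Compound added, then 2 min later glutamate (5 μM final); cyclothiazide (20 μM) plus glutamate (45 μM) 2 min after. FLIPR Ca2+ read; inhibition relative to 167 μM nonselective antagonist and buffer baseline; four-parameter logistic IC50; mean ± SEM, n ≥ 2.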

Glutamate receptor 1 [3] = molecular target: T1, Glutamate receptor 1; experiment: as §2, with “gamma-2” for “gamma-8 and human EAAT3”; type: cell-based
Glutamate receptor 1 [4] = molecular target: T1, Glutamate receptor 1; experiment: Antagonist activity at human iGluA1 receptor flip isoform expressed in CHO-S cells assessed as inhibition of glutamate-induced increase in intracellular calcium levels after 2 mins followed by cyclothiazide/glutamate addition by fluo-4 NW dye based fluorescence imaging plate reader method; type: cell-based
[5] = AUC in rat at 1 mg/kg, iv; type: ADME, organism-based; conditions: in vivo
In short: (§3)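 Rats dosed 1 mg/kg iv or 3 mg/kg po; plasma concentration–time profiles give AUC, CL, Vdss, Cmax, Tmax and absolute oral bioavailability; mean and SEM, n = 3.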

[6] = Clearance in rat; type: ADME, organism-based; conditions: in vivo
Cytochrome P450 1A2 = molecular target: T2, Cytochrome P450 1A2 (Homo sapiens, UniProt P05177); experiment: Inhibition of human CYP1A2; type: ADME
T2 sequence (P05177 whole entry): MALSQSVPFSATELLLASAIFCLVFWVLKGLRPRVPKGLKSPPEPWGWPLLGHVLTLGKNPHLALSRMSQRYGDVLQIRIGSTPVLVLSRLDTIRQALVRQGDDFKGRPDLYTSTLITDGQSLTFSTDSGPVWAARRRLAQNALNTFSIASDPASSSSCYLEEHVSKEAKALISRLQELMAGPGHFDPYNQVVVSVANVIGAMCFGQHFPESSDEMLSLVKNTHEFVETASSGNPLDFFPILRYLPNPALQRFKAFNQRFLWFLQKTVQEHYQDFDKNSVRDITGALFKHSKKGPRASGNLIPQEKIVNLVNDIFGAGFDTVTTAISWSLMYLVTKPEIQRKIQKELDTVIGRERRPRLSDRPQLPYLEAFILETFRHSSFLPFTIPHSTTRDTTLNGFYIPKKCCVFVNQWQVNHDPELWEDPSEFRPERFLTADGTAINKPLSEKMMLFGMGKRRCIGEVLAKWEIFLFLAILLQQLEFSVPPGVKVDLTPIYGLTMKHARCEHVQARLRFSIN

Rattus norvegicus [7] = experiment: Anticonvulsant activity in po dosed Sprague-Dawley rat assessed as inhibition of pentylenetetrazole-induced clonic convulsions administered 30 mins prior to PTZ dosing measured over 30 mins; type: functional
[8] = Oral bioavailability in rat at 3 mg/kg; type: ADME, organism-based; conditions: in vivo; in short: as §3
[9] = Volume of distribution at steady state in rat at 1 mg/kg, iv; type: ADME, organism-based; conditions: in vivo, read-out: Vdss; in short: as §3
[10] = Clearance in rat at 1 mg/kg, iv; type: ADME, organism-based; conditions: in vivo; in short: as §3
[11] = AUC in rat at 3 mg/kg, po; type: ADME, organism-based; conditions: in vivo; in short: as §3
[12] = Tmax in rat at 3 mg/kg, po; type: ADME, organism-based; conditions: in vivo; in short: as §3
[13] = Cmax in rat at 3 mg/kg, po; type: ADME, organism-based; parameters: dose 3 mg/kg, route oral; conditions: in vivo; in short: as §3
Rattus norvegicus [14] = species on record: Rattus norvegicus; experiment: Potency index, ratio of perampanel ED50 to compound ED50 for inhibition of pentylenetetrazole-induced clonic convulsions in Sprague-Dawley rat; type: functional
Rattus norvegicus [15] = experiment: Anticonvulsant activity in po dosed Sprague-Dawley rat assessed as inhibition of pentylenetetrazole-induced clonic convulsions at 1 mg/kg administered 30 mins prior to PTZ dosing measured over 30 mins; type: functional
Rattus norvegicus [16] = experiment: Anticonvulsant activity in po dosed Sprague-Dawley rat assessed as inhibition of pentylenetetrazole-induced clonic convulsions at 3 mg/kg administered 30 mins prior to PTZ dosing measured over 30 mins; type: functional
Rattus norvegicus [17] = experiment: Anticonvulsant activity in po dosed Sprague-Dawley rat assessed as inhibition of pentylenetetrazole-induced clonic convulsions at 10 mg/kg administered 30 mins prior to PTZ dosing measured over 30 mins; type: functional
Plasma [18] = experiment: Plasma concentration in Sprague-Dawley rat at 30 mg/kg, po; type: ADME, organism-based; conditions: in vivo
Plasma [19] = experiment: Plasma concentration in Sprague-Dawley rat at 1 mg/kg, po; type: ADME, organism-based; conditions: in vivo
Plasma [20] = experiment: Plasma concentration in Sprague-Dawley rat at 3 mg/kg, po; type: ADME, organism-based; conditions: in vivo
Plasma [21] = experiment: Plasma concentration in Sprague-Dawley rat at 10 mg/kg, po; type: ADME, organism-based; conditions: in vivo
Rattus norvegicus [22] = experiment: Receptor occupancy at TARP gamma-8 containing AMPA receptor in Sprague-Dawley rat at 1 mg/kg, po administered 30 mins prior to addition of 6-[2-Ethoxyethyl-[4-(2-pyridyl)thiazol-2-yl]amino]-3H-1,3-benzothiazol-2-one measured after 40 mins by […]; type: functional
Rattus norvegicus [23] = experiment: Receptor occupancy at TARP gamma-8 containing AMPA receptor in Sprague-Dawley rat at 3 mg/kg, po administered 30 mins prior to addition of 6-[2-Ethoxyethyl-[4-(2-pyridyl)thiazol-2-yl]amino]-3H-1,3-benzothiazol-2-one measured after 40 mins by […]; type: functional
Rattus norvegicus [24] = experiment: Receptor occupancy at TARP gamma-8 containing AMPA receptor in Sprague-Dawley rat at 10 mg/kg, po administered 30 mins prior to addition of 6-[2-Ethoxyethyl-[4-(2-pyridyl)thiazol-2-yl]amino]-3H-1,3-benzothiazol-2-one measured after 40 mins by […]; type: functional
Rattus norvegicus [25] = experiment: Receptor occupancy at TARP gamma-8 containing AMPA receptor in Sprague-Dawley rat at 30 mg/kg, po administered 30 mins prior to addition of 6-[2-Ethoxyethyl-[4-(2-pyridyl)thiazol-2-yl]amino]-3H-1,3-benzothiazol-2-one measured after 40 mins by […]; type: functional
Brain [26] = experiment: Drug uptake in Sprague-Dawley rat brain at 1 mg/kg, po; type: ADME, organism-based; conditions: in vivo
In short: (§4)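 Rats dosed orally 1–30 mg/kg 30 min before iv bolus of non-radiolabelled tracer; brain taken 40 min after tracer; tracer in hippocampus (total binding) and cerebellum (null region) quantified by LC-MS/MS; occupancy by ratio method; brain exposure measured; n = 4 per group, mean ± SEM.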

Brain [27] = experiment: Drug uptake in Sprague-Dawley rat brain at 3 mg/kg, po; type: ADME, organism-based; conditions: in vivo; in short: as §4
Brain [28] = experiment: Drug uptake in Sprague-Dawley rat brain at 10 mg/kg, po; type: ADME, organism-based; conditions: in vivo; in short: as §4
Brain [29] = experiment: Drug uptake in Sprague-Dawley rat brain at 30 mg/kg, po; type: ADME, organism-based; conditions: in vivo; in short: as §4
Plasma [30] = experiment: Plasma concentration in Sprague-Dawley rat at 100 mg/kg, po; type: ADME, organism-based; conditions: in vivo; in short: as §1
Rattus norvegicus [31] = experiment: Toxicity in Sprague-Dawley rat assessed as motor impairment up to 100 mg/kg, po by inverted screen test; type: organism-based; conditions: in vivo; in short: as §1
Rattus norvegicus [32] = experiment: Protective index, ratio of TD50 for motor impairment to ED50 for inhibition of pentylenetetrazole-induced clonic convulsions in po dosed Sprague-Dawley rat
In short: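 PI = inverted screen TD50 divided by PTZ ED50. For the ED50, rats were dosed orally 30 min before PTZ (35 mg/kg, sc), with n = 10 per group. Read-out was % block of clonic convulsions; ED50 given with 95% confidence limits.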

T1 sequence (P42261 whole entry, canonical isoform): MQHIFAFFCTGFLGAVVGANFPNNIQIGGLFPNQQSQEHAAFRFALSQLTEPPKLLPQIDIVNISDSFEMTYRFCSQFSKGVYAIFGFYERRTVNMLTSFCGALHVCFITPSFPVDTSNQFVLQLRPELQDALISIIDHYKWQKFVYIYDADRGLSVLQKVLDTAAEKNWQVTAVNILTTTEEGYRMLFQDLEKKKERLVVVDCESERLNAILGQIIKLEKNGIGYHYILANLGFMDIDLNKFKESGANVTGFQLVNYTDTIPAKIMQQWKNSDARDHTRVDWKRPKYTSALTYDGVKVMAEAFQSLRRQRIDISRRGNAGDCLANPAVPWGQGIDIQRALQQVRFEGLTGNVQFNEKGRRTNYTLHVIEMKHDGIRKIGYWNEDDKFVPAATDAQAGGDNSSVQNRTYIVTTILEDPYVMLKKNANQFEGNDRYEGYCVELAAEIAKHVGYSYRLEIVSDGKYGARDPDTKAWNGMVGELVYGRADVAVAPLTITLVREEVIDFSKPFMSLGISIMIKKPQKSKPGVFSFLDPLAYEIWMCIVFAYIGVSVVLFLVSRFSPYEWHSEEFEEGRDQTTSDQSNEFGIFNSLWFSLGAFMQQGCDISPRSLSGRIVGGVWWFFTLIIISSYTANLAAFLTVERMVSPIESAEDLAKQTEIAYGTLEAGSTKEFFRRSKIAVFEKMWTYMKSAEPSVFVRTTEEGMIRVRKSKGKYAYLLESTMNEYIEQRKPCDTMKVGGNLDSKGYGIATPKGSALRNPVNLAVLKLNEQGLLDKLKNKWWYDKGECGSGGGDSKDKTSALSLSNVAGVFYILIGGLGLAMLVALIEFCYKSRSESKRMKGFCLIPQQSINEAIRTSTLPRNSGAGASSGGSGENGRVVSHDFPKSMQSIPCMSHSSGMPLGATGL

Structure (SMILES): C[C@@H](c1ccc2[nH]c(=O)sc2c1)c1ccn(-c2ccc(OCCO)cn2)n1
- TD50 [1]: 3.8 mg/kg
- IC50 (Glutamate receptor 1 [2]): 0.0653 µM
- IC50 (Glutamate receptor 1 [3]): 68.5 µM
- IC50 (Glutamate receptor 1 [4]): 83.3 µM
- AUC [5]: 1470 ng·h/mL
- clearance [6]: 11.4 mL/min/kg
- IC50 (Cytochrome P450 1A2): > 10 µM
- ED50 (Rattus norvegicus [7]): 1.7 mg/kg
- inhibition (Rattus norvegicus [7]): Dose-dependent effect
- bioavailability [8]: 97%
- Vd [9]: 1.28 L/kg
- clearance [10]: 11.4 mL/min/kg
- AUC [11]: 4220 ng·h/mL
- Tmax [12]: 1.3 h
- Cmax [13]: 628 ng/mL
- Ratio ED50 (Rattus norvegicus [14]): 10
- inhibition in vivo at 1 mg/kg (Rattus norvegicus [15]): 40%
- inhibition in vivo at 3 mg/kg (Rattus norvegicus [16]): 80%
- inhibition in vivo at 10 mg/kg (Rattus norvegicus [17]): 100%
- Cp (Plasma [18]): 1780 ng/mL
- Cp (Plasma [19]): 377 ng/mL
- Cp (Plasma [20]): 1269 ng/mL
- Cp (Plasma [21]): 3360 ng/mL
- Occ (Rattus norvegicus [22]): 45%
- Occ (Rattus norvegicus [23]): 69%
- Occ (Rattus norvegicus [24]): 68%
- Occ (Rattus norvegicus [25]): 96%
- Drug uptake (Brain [26]): 133 ng/g
- Drug uptake (Brain [27]): 477 ng/g
- Drug uptake (Brain [28]): 1526 ng/g
- Drug uptake (Brain [29]): 2400 ng/g
- Cp (Plasma [30]): 8342 ng/mL
- Activity (Rattus norvegicus [31]): Non-toxic
- Ratio TD50/ED50 (Rattus norvegicus [32]): >58
